ChEMBL document CHEMBL1131048, “Antiviral activities of methylated nordihydroguaiaretic acids. 1. Synthesis, structure identification, and inhibition of tat-regulated HIV transactivation” (J Med Chem, 1998)

What was measured:
Settings in all cases: Chlorocebus aethiops
[1] = tested on: COS-1; experiment: Inhibitory activity against HIV Tat-regulated Transactivation in COS cells.; format: functional, cell-based
Procedure, shortened: (§1)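 COS cells in IMDM with 10% FBS, penicillin, streptomycin and Fungizone, 37 °C, 5% CO2, seeded in triplicate at ca. 1.5×10^5 cells/well and grown 24 h to 50% confluence. Calcium phosphate cotransfection with CMV-driven tat plasmid (0.20 µg/well) and HIV LTR-SEAP plasmid (0.40 µg/well) for 18 h. Compound then added in medium with 0.30% DMSO final, for 48 h.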

[2] = tested on: COS-1; experiment: Compound tested for inhibition of HIV Tat-regulated Transactivation in COS cells at a concentration of 100 uM.; format: functional; procedure, shortened: as §1
[3] = tested on: COS-1; experiment: Compound tested for inhibition of HIV Tat-regulated Transactivation in COS cells at a concentration of 10 uM.; format: functional; procedure, shortened: as §1
[4] = tested on: COS-1; experiment: Compound tested for inhibition of HIV Tat-regulated Transactivation in COS cells at a concentration of 1 uM.; format: functional; procedure, shortened: as §1
[5] = tested on: COS-1; experiment: Compound tested for inhibition of HIV Tat-regulated Transactivation in COS cells at a concentration of 20 uM.; format: functional; procedure, shortened: as §1
[6] = tested on: COS-1; experiment: Compound tested for inhibition of HIV Tat-regulated Transactivation in COS cells at a concentration of 30 uM.; format: functional; procedure, shortened: as §1
[7] = tested on: COS-1; experiment: Compound tested for inhibition of HIV Tat-regulated Transactivation in COS cells at a concentration of 60 uM.; format: functional; procedure, shortened: as §1
[8] = tested on: COS-1; experiment: Compound tested for inhibition of HIV Tat-regulated Transactivation in COS cells at a concentration of 3 uM.; format: functional; procedure, shortened: as §1

| Structure (SMILES) | IC50 [1] [µM] | inhibition at 100 µM [2] [%] | inhibition at 10 µM [3] [%] | inhibition at 1 µM [4] [%] | inhibition at 20 µM [5] [%] | inhibition at 30 µM [6] [%] | inhibition at 60 µM [7] [%] | inhibition at 3 µM [8] [%] |
| --- | --- | --- | --- | --- | --- | --- | --- | --- |
| COc1cc(C[C@@H](C)[C@@H](C)Cc2ccc(O)c(OC)c2)ccc1O [MESODIHYDROGUAIARETIC ACID] | 39 | 73.7 | 22.3 | 5.5 | 30.5 | 43 | 63.7 | 10.3 |
| COc1ccc(C[C@@H](C)[C@@H](C)Cc2ccc(OC)c(OC)c2)cc1OC [TERAMEPROCOL] | 11.1 | 90.3 | 45 | 18.5 | 61 | 70 | 78.7 | 25.3 |
| COc1ccc(C[C@H](C)[C@H](C)Cc2ccc(OC)c(OC)c2)cc1O (racemic) | 14.3 | 88.3 | 41.7 | 16.5 | 52 | 66 | 78.3 | 27 |
| COc1ccc(C[C@@H](C)[C@@H](C)Cc2ccc(O)c(O)c2)cc1OC (racemic) | 16.5 | 96 | 20 | 12.5 | 59 | 69.3 | 87.7 | 14.3 |
| COc1ccc(C[C@@H](C)[C@@H](C)Cc2ccc(OC)c(O)c2)cc1O [DIMETHYLNORDIHYDROGUARIERATE ACID] | 29.9 | 85.7 | 19 | 9.5 | 38 | 52 | 70 | 8.7 |
| COc1ccc(C[C@@H](C)[C@@H](C)Cc2ccc(O)c(O)c2)cc1O | 30.8 | 91.3 | 5 | 5 | 27.5 | 52 | 73.7 | 2.3 |
| COc1cc(C[C@H](C)[C@H](C)Cc2ccc(OC)c(OC)c2)ccc1O (racemic) | 13.7 | 87.7 | 45 | 14.5 | 50.5 | 65 | 76.3 | 26.7 |
| COc1cc(C[C@@H](C)[C@@H](C)Cc2ccc(O)c(O)c2)ccc1O (racemic) | 25 | 92.3 | 20.7 | 9 | 38.5 | 56.3 | 83.3 | 7.3 |
